This passage reports IC50 results from ChEMBL document CHEMBL1139173, “Novel selective human mitochondrial kinase inhibitors: design, synthesis and enzymatic activity” (Bioorg Med Chem, 2007).

Test [1] addresses T1, Thymidine kinase (Human alphaherpesvirus 1, UniProt Q9QNF7).
T1 sequence (Q9QNF7 whole entry): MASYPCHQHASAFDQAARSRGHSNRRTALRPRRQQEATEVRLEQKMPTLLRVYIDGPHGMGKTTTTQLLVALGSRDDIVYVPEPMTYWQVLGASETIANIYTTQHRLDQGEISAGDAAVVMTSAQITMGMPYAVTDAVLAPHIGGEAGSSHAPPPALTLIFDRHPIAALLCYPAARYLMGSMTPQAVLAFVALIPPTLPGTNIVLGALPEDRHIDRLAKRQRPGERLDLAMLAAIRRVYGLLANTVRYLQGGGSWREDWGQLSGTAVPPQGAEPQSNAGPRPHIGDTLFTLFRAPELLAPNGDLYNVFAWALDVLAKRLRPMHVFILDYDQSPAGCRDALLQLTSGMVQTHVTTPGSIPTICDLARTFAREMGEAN
As to the kind of experiment: Inhibition of HSV1 TK assessed as [methyl-3H]dThd phosphorylation. The procedure, abridged: (§1)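 Purified recombinant GST-fusion kinases (from pGEX-5X-1 cDNAs) assayed in 50 mM Tris–HCl pH 8.0, 2.5 mM MgCl₂, 10 mM DTT, 0.5 mM CHAPS, 3 mg/mL BSA, 2.5 mM ATP, 0.25 µCi [methyl-³H]dThd (2 µM), ± varying inhibitor levels, 37 °C for 30 min. Reactions spotted on DE-81 filter disks, washed, and counted by scintillation. IC50 is the concentration halving dThd phosphorylation.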

The target in test [2] is T2, Thymidine kinase 2, mitochondrial (Homo sapiens, UniProt O00142).
T2 sequence (O00142 whole entry): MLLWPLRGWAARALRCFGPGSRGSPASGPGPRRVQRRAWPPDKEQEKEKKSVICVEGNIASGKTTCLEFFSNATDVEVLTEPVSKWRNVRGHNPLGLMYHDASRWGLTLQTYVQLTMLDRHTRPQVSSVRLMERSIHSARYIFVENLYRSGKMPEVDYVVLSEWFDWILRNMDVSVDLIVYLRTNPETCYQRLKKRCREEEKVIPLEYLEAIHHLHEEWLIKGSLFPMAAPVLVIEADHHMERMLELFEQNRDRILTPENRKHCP
The experiment in a line: Inhibition of human TK2 assessed as [methyl-3H]dThd phosphorylation. The procedure, abridged:
as §1

The target of test [3] is T3, Thymidine kinase (Varicella-zoster virus (strain Dumas) (HHV-3) (Human herpesvirus 3), UniProt P09250).
T3 sequence (P09250 whole entry): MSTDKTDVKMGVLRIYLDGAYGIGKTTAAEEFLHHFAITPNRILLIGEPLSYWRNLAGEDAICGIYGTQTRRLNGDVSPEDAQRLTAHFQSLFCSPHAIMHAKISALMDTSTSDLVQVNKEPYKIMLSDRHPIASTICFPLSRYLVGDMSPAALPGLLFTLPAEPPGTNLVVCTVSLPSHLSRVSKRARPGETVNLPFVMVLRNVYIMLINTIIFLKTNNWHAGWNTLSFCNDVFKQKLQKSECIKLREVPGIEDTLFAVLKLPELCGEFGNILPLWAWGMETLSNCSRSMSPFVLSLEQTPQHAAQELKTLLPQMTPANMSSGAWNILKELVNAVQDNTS
As to the kind of experiment: Inhibition of VZV TK assessed as [methyl-3H]dThd phosphorylation. Also noted: species or system Human alphaherpesvirus 3.

Test [4] deals with T4, Thymidine kinase, cytosolic (Homo sapiens, UniProt P04183).
T4 sequence (P04183 whole entry): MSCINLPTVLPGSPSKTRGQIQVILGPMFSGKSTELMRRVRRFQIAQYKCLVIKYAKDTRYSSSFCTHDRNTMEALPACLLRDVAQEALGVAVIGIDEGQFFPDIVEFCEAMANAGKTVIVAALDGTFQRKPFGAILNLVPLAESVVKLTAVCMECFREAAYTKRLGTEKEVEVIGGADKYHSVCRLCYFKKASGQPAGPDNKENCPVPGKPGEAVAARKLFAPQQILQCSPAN
As to the kind of experiment: Inhibition of human TK1 assessed as [methyl-3H]dThd phosphorylation. The procedure, abridged: as §1

Test [5] has as its target T5, Deoxynucleoside kinase (Drosophila melanogaster, UniProt Q9XZT6).
T5 sequence (Q9XZT6 whole entry): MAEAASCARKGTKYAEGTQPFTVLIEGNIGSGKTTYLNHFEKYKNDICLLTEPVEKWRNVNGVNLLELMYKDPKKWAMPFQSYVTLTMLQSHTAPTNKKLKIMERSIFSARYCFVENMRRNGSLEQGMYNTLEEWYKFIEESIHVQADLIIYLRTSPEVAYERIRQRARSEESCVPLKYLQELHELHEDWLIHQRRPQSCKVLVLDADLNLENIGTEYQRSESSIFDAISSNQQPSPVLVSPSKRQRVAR
The experiment in a line: Inhibition of Drosophila melanogaster dNK assessed as [methyl-3H]dThd phosphorylation. The method in brief: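 Purified recombinant enzyme expressed as a GST fusion. Mix: 50 mM Tris–HCl pH 8.0, 2.5 mM MgCl2, 10 mM DTT, 0.5 mM CHAPS, 3 mg/mL BSA, 2.5 mM ATP, 2 µM [methyl-3H]dThd (0.25 µCi). Incubated 37 °C, 30 min, with varied inhibitor levels. Aliquots spotted on DE-81 disks, washed, scintillation-counted.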

As to `Cc1cn([C@@H]2O[C@H](CO)[C@@H](O)[C@@H]2O)c(=O)[nH]c1=O`, the 50% inhibitory concentration (IC50) in test [1] was 24 µM.
Turning to `CCCCCCCCn1c(=O)c(C)cn([C@@H]2O[C@H](CO)[C@@H](O)[C@@H]2O)c1=O`, the IC50 in test [1], in test [2], in test [3], in test [4] and in test [5] was more than 500 µM throughout.
On to `O=c1[nH]c(=O)n([C@@H]2O[C@H](CO)[C@@H](O)[C@@H]2O)cc1/C=C/Br` [SORIVUDINE], for which the half-maximal inhibitory concentration (IC50) in test [1] was 3.6 µM; in test [2], 43 µM; in test [3], 3.2 µM; in test [4] it was more than 500 µM; in test [5], 28 µM.
`NCCCCCC(=O)O[C@H]1[C@H](O)[C@@H](CO)O[C@H]1n1cc(/C=C/Br)c(=O)[nH]c1=O`: the IC50 is 322 µM in test [1]; more than 500 µM in test [2]; 94 µM in test [3]; more than 500 µM in test [4]; more than 500 µM in test [5].
With `Nc1nc2c(ncn2[C@@H]2O[C@H](CO)[C@@H](O)[C@@H]2O)c(=O)[nH]1`, the IC50 in test [1], in test [2], in test [3], in test [4] and in test [5] was more than 500 µM in each case.
Regarding `CCCCCCCC(=O)Nc1nc2c(ncn2[C@@H]2O[C@H](CO)[C@@H](O)[C@@H]2OC(=O)CCCCCCC)c(=O)[nH]1`, the half-maximal inhibitory concentration (IC50) in test [1], in test [2], in test [3], in test [4] and in test [5] was more than 500 µM each time.
Take `COCC(=O)O[C@H]1[C@H](O)[C@@H](CO)O[C@H]1n1cc(/C=C/Br)c(=O)[nH]c1=O`: the IC50 in test [1] was 84 µM; in test [5], 215 µM.
For the molecule `CCCCCCCC(=O)O[C@H]1[C@H](O)[C@@H](CO)O[C@H]1n1cc(/C=C/Br)c(=O)[nH]c1=O`, the 50% inhibitory concentration (IC50) in test [1] is not below 1000 µM.
For the molecule `CCCCCCCC(=O)O[C@H]1[C@H](O)[C@@H](CO)O[C@H]1n1cc(C)c(=O)[nH]c1=O`, the IC50 was more than 1000 µM in test [1]; 120 µM in test [2]; more than 1000 µM in test [3]; more than 1000 µM in test [4]; more than 1000 µM in test [5].
On to `CC(C)(C)OC(=O)NCCCC(=O)O[C@H]1[C@H](O)[C@@H](CO)O[C@H]1n1cc(/C=C/Br)c(=O)[nH]c1=O`, for which the IC50 worked out at 485 µM in test [1], 55 µM in test [2], 130 µM in test [3] and 133 µM in test [5].
With `CCCCCCCCO[C@H]1[C@H](O)[C@@H](CO)O[C@H]1n1cc(C)c(=O)n(CCCCCCCC)c1=O`, the IC50 in test [1], in test [2], in test [3] and in test [5] was more than 1000 µM throughout.
For the molecule `CC(C)(C)OC(=O)NCCCCCCCCCCCC(=O)O[C@H]1[C@H](O)[C@@H](CO)O[C@H]1n1cc(/C=C/Br)c(=O)[nH]c1=O`, the IC50 in test [1] was more than 500 µM; in test [2] it was 3.8 µM; in test [3] it was more than 500 µM; in test [5], not below 500 µM.
In the case of `Nc1ccn([C@@H]2O[C@H](CO)[C@@H](O)[C@@H]2O)c(=O)n1` [CYTARABINE], the half-maximal inhibitory concentration (IC50) in test [1] was more than 1000 µM.
As to `CCCCCCCCCCCC(=O)O[C@H]1[C@H](O)[C@@H](CO)O[C@H]1n1cc(C)c(=O)[nH]c1=O`, the IC50 in test [1] and in test [4] was not below 1000 µM each time.
`Cc1cn([C@@H]2O[C@H](CO)[C@@H](O)[C@@H]2OCc2ccccc2)c(=O)[nH]c1=O`: the IC50 in test [1] was more than 1000 µM; in test [2], 801 µM; in test [3] it was more than 1000 µM; in test [4], more than 1000 µM; in test [5], more than 1000 µM.
In the case of `CC(C)(C)OC(=O)NCCCCCC(=O)O[C@H]1[C@H](O)[C@@H](CO)O[C@H]1n1cc(/C=C/Br)c(=O)[nH]c1=O`, the IC50 in test [1] is not below 500 µM; in test [2], 61 µM; in test [3], 277 µM; in test [5], 77 µM.
For `CCCCC(=O)O[C@H]1[C@H](O)[C@@H](CO)O[C@H]1n1cc(C)c(=O)[nH]c1=O`, in test [1], the IC50 was more than 1000 µM.
Same read-out and setting: the same measure for `CCCCCCCCCC(=O)O[C@H]1[C@H](O)[C@@H](CO)O[C@H]1n1cc(C)c(=O)[nH]c1=O`: not below 1000 µM.
On to `CCCCCCCC(=O)O[C@H]1[C@H](O)[C@@H](CO)O[C@H]1n1cnc2c(=O)[nH]c(N)nc21`, for which the IC50 in test [1], in test [2], in test [3], in test [4] and in test [5] was more than 500 µM in each case.
As to `CCCCC(=O)O[C@H]1[C@H](O)[C@@H](CO)O[C@H]1n1cnc2c(=O)[nH]c(N)nc21`, the half-inhibitory concentration (IC50) in test [1], in test [2], in test [3], in test [4] and in test [5] was more than 500 µM throughout.
`CCCCCCCCO[C@H]1[C@H](O)[C@@H](CO)O[C@H]1n1cc(C)c(=O)[nH]c1=O`: the IC50 in test [1] is more than 1000 µM.
Turning to `O=C(Cc1ccccc1)O[C@H]1[C@H](O)[C@@H](CO)O[C@H]1n1cc(/C=C/Br)c(=O)[nH]c1=O`, the half-inhibitory concentration (IC50) was 247 µM in test [1], 74 µM in test [2], 268 µM in test [3] and 419 µM in test [5].
As for `CC(C)(C)OC(=O)NCCCCCCCC(=O)O[C@H]1[C@H](O)[C@@H](CO)O[C@H]1n1cc(/C=C/Br)c(=O)[nH]c1=O`, the half-maximal inhibitory concentration (IC50) in test [1] was 447 µM; in test [2], 6.4 µM; in test [3] it was 349 µM; in test [5] it was 74 µM.
The like results for `CCCCCCCCCC(=O)N[C@H]1[C@H](O)[C@@H](CO)O[C@H]1n1cc(C)c(=O)[nH]c1=O` were, in that order, more than 500 µM, 480 µM, more than 500 µM and more than 500 µM.
The like results for `COc1ccc(CC(=O)O[C@H]2[C@H](O)[C@@H](CO)O[C@H]2n2cc(/C=C/Br)c(=O)[nH]c2=O)cc1` were, in that order, 68 µM, 44 µM, 39 µM and 182 µM.
Consider `NCCCC(=O)O[C@H]1[C@H](O)[C@@H](CO)O[C@H]1n1cc(/C=C/Br)c(=O)[nH]c1=O`, for which the IC50 in test [1] is 17 µM; in test [2], 187 µM; in test [3], 3.6 µM; in test [4], more than 500 µM; in test [5], 160 µM.

What is called IC50 is the concentration needed to halve the response being measured.
